Assay results published in ChEMBL document CHEMBL4308831, “Developing a Biased Unmatched Bivalent Ligand (BUmBL) Design Strategy to Target the GPCR Homodimer Allosteric Signaling (cAMP over β-Arrestin 2 Recruitment) Within the Melanocortin Receptors” (J Med Chem, 2018).
Calls of active or inactive are those of the source. The calls are words filed in the database; no cut-off is given here. Non-standard residues stand in square brackets, D forms with d. Residues, ends and D or L forms follow the SMILES beside them. d2Nal = N[C@H](Cc1ccc2ccccc2c1)C(=O)O

What was measured:
[1] = target: Melanocortin receptor 4 (Mus musculus) (UniProt P56450); assay: Decrease in protein-protein interaction of mouse Nano-Luc-tagged MC4R/mouse Halo-tagged MC4R homodimer expressed in HEK293 cells up to 10 mins by BRET assay; assay type: cell-based
[2] = target: Melanocortin receptor 4 (Mus musculus) (UniProt P56450); assay: Agonist activity at mouse MC4R expressed in HEK293 cells assessed as induction of intracellular cAMP accumulation after 2 hrs by AlphaScreen assay; assay type: functional, cell-based
Summary of the method: (§1)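 Stable HEK293 lines (G418 selection) carrying the receptor in pcDNA3, detached with Versene and resuspended in HBSS stimulation buffer containing 0.5 mM IBMX, 5 mM HEPES, 0.1% BSA, pH 7.4, with anti-cAMP acceptor beads; 10,000 cells/well. Ligand 10^-13 to 10^-4 M final, 2 h at room temperature in the dark, then donor beads in lysis buffer for 2 h. Duplicates, ≥3 experiments; curves normalized and flipped relative to controls.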

Melanocortin receptor 4 [3] = target: T1, Melanocortin receptor 4 (Homo sapiens, UniProt P32245); assay: Agonist activity at human FLAG-tagged MC4R expressed in HTLA cells assessed as induction of beta-arrestin recruitment at 10 uM after 18 hrs by Presto-tango assay relative to NDP-MSH; assay type: cell-based
Summary of the method: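 HTLA cells (HEK293 with tTA-luciferase reporter and β-arrestin2-TEV) transiently transfected by calcium phosphate with hMC4R PRESTO-Tango construct (4 µg/plate), held 15–24 h at 35 °C and 3% CO2, then plated at 20,000 cells/well in 1% dialyzed FBS. Ligands 10^-12 to 10^-5 M in HEPES/HBSS pH 7.4, 18 h at 37 °C; Bright-Glo luminescence. Duplicates, ≥3 experiments.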

Melanocortin receptor 4 [4] = target: T1, Melanocortin receptor 4; assay: Selectivity ratio of EC50 for agonist activity at human FLAG-tagged MC4R expressed in HTLA cells assessed as induction of beta-arrestin recruitment to EC50 for agonist activity at human FLAG-tagged MC4R expressed in HEK293 cells assessed as induction of intracellular cAMP accumulation; assay type: functional, cell-based
Melanocortin receptor 4 [5] = target: T1, Melanocortin receptor 4; assay: Antagonist activity at human FLAG-tagged MC4R expressed in HEK293 cells assessed as reduction in NDP-MSH-induced intracellular cAMP accumulation after 2 hrs by AlphaScreen assay; assay type: functional, cell-based; conditions: read-out: pA2 (converted)
Summary of the method: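 Stable hMC4R-Flag HEK293 cells in IBMX-containing HBSS stimulation buffer with AlphaScreen cAMP beads, 10,000 cells/well, stimulated 2 h at room temperature. Antagonist ligands tested dose-dependently against NDP-MSH stimulation; pA2 from Schild regression. Duplicate points, at least three independent experiments.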

Melanocortin receptor 4 [6] = target: T1, Melanocortin receptor 4; assay: Agonist activity at human FLAG-tagged MC4R expressed in HEK293 cells assessed as induction of intracellular cAMP accumulation at 10 uM after 2 hrs by AlphaScreen assay relative to NDP-MSH; assay type: functional, cell-based; summary of the method: as §1
[7] = target: Melanocortin receptor 4 (Mus musculus) (UniProt P56450); assay: Effect on protein-protein interaction of mouse Nano-Luc-tagged MC4R/mouse Halo-tagged MC4R homodimer expressed in HEK293 cells at 10^-9 to 10^-5 M up to 10 mins by BRET assay; assay type: cell-based
Melanocortin receptor 4 [8] = target: T1, Melanocortin receptor 4; assay: Agonist activity at human FLAG-tagged MC4R expressed in HEK293 cells assessed as induction of intracellular cAMP accumulation after 2 hrs by AlphaScreen assay; assay type: functional, cell-based

T1 sequence (P32245 whole entry): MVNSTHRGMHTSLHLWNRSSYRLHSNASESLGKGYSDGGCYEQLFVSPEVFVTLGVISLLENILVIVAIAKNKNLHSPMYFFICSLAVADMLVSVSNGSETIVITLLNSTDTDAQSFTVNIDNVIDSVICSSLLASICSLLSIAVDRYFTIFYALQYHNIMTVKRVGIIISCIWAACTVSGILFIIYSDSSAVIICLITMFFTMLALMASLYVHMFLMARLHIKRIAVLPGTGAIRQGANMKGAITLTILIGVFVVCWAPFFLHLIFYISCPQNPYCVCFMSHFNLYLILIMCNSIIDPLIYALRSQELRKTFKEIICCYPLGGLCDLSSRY
Chain of Melanocortin receptor 4 (Mus musculus) (P56450 whole entry): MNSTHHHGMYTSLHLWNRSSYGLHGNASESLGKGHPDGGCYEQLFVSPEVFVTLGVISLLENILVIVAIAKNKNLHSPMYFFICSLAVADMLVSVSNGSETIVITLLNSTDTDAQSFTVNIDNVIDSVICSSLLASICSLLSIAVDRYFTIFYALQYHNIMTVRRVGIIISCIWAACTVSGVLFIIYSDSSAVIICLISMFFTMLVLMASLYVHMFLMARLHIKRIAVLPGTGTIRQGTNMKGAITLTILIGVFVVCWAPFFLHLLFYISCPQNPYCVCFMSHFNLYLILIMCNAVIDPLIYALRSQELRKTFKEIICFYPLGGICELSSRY

SMILES | Activity [2] | Activity (Melanocortin receptor 4 [3]) [%] | Ratio EC50 (Melanocortin receptor 4 [4]) | Kb (Melanocortin receptor 4 [5]) [nM] | Activity (Melanocortin receptor 4 [6]) [%] | other results
CC(=O)N[C@@H](Cc1cnc[nH]1)C(=O)N[C@H](Cc1ccccc1)C(=O)N[C@@H](CCCNC(=N)N)C(=O)N[C@@H](Cc1c[nH]c2ccccc12)C(N)=O | Active |  |  |  |  | Activity [1]: Dose-dependent effect
CC(=O)N[C@@H](Cc1cnc[nH]1)C(=O)N[C@H](Cc1ccc2ccccc2c1)C(=O)N[C@@H](CCCNC(=N)N)C(=O)N[C@@H](Cc1c[nH]c2ccccc12)C(=O)NCCCOCCOCCOCCCNC(=O)COCC(=O)N[C@@H](Cc1cnc[nH]1)C(=O)N[C@H](Cc1ccccc1)C(=O)N[C@@H](CCCNC(=N)N)C(=O)N[C@@H](Cc1c[nH]c2ccccc12)C(N)=O |  | 20 | 3000 |  |  | 
N=C(N)NCCC[C@H](NC(=O)[C@@H](Cc1ccc2ccccc2c1)NC(=O)[C@H](Cc1cnc[nH]1)NC(=O)COCC(=O)NCCCOCCOCCOCCCN)C(=O)N[C@@H](Cc1c[nH]c2ccccc12)C(N)=O |  | 20 |  | 13.5 | 50 | 
CC(=O)N[C@@H](Cc1cnc[nH]1)C(=O)N[C@H](Cc1ccc2ccccc2c1)C(=O)N[C@@H](CCCNC(=N)N)C(=O)N[C@@H](Cc1c[nH]c2ccccc12)C(=O)NCCCOCCOCCOCCCNC(=O)COCC(=O)N[C@@H](Cc1cnc[nH]1)C(=O)N[C@H](Cc1ccc2ccccc2c1)C(=O)N[C@@H](CCCNC(=N)N)C(=O)N[C@@H](Cc1c[nH]c2ccccc12)C(N)=O | inactive | 10 |  | 15.8 | 70 | Activity [7]: inactive
CC(=O)N[C@@H](Cc1cnc[nH]1)C(=O)N[C@H](Cc1ccc2ccccc2c1)C(=O)N[C@@H](CCCNC(=N)N)C(=O)N[C@@H](Cc1c[nH]c2ccccc12)C(=O)NCCCOCCOCCOCCCNC(=O)COCC(=O)NCCCOCCOCCOCCCNC(=O)COCC(=O)N[C@@H](Cc1cnc[nH]1)C(=O)N[C@H](Cc1ccccc1)C(=O)N[C@@H](CCCNC(=N)N)C(=O)N[C@@H](Cc1c[nH]c2ccccc12)C(N)=O |  | 25 | 3000 |  |  | EC50 (Melanocortin receptor 4 [8]): 5.9 nM
CC(=O)N[C@@H](Cc1cnc[nH]1)C(=O)N[C@H](Cc1ccc2ccccc2c1)C(=O)N[C@@H](CCCNC(=N)N)C(=O)N[C@@H](Cc1c[nH]c2ccccc12)C(=O)N1CCC[C@H]1C(=O)NCC(=O)N1CCC[C@H]1C(=O)NCC(=O)N1CCC[C@H]1C(=O)NCC(=O)N1CCC[C@H]1C(=O)NCC(=O)N1CCC[C@H]1C(=O)NCC(=O)N1CCC[C@H]1C(=O)NCC(=O)N[C@@H](Cc1cnc[nH]1)C(=O)N[C@H](Cc1ccccc1)C(=O)N[C@@H](CCCNC(=N)N)C(=O)N[C@@H](Cc1c[nH]c2ccccc12)C(N)=O |  | 55 | 3000 |  |  | 
CC(=O)N[C@@H](Cc1cnc[nH]1)C(=O)N[C@H](Cc1ccccc1)C(=O)N[C@@H](CCCNC(=N)N)C(=O)N[C@@H](Cc1c[nH]c2ccccc12)C(=O)NCCCOCCOCCOCCCNC(=O)COCC(=O)N[C@@H](Cc1cnc[nH]1)C(=O)N[C@H](Cc1ccc2ccccc2c1)C(=O)N[C@@H](CCCNC(=N)N)C(=O)N[C@@H](Cc1c[nH]c2ccccc12)C(N)=O | Active | 45 | 3000 |  |  | 
CC(=O)N[C@@H](Cc1c[nH]cn1)C(=O)N[C@H](Cc1ccc2ccccc2c1)C(=O)N[C@@H](CCCN=C(N)N)C(=O)N[C@@H](Cc1c[nH]c2ccccc12)C(N)=O | inactive | 30 |  |  | 50 | Activity [7]: inactive
CC(=O)N[C@@H](Cc1cnc[nH]1)C(=O)N[C@H](Cc1ccccc1)C(=O)N[C@@H](CCCNC(=N)N)C(=O)N[C@@H](Cc1c[nH]c2ccccc12)C(=O)NCCCOCCOCCOCCCNC(=O)COCC(=O)N[C@@H](Cc1cnc[nH]1)C(=O)N[C@H](Cc1ccccc1)C(=O)N[C@@H](CCCNC(=N)N)C(=O)N[C@@H](Cc1c[nH]c2ccccc12)C(N)=O | Active |  |  |  |  | Activity [1]: Dose-dependent effect
CC(=O)N[C@@H](Cc1cnc[nH]1)C(=O)N[C@H](Cc1ccc2ccccc2c1)C(=O)N[C@@H](CCCNC(=N)N)C(=O)N[C@@H](Cc1c[nH]c2ccccc12)C(=O)N1CCC[C@H]1C(=O)NCC(=O)N1CCC[C@H]1C(=O)NCC(=O)N1CCC[C@H]1C(=O)NCC(=O)N1CCC[C@H]1C(=O)NCC(=O)N1CCC[C@H]1C(=O)NCC(=O)N1CCC[C@H]1C(=O)NCC(N)=O (Ac-H[d2Nal]RWPGPGPGPGPGPG-NH2) |  | 30 |  | 52.5 | 55 | 
CC(=O)N[C@@H](Cc1cnc[nH]1)C(=O)N[C@H](Cc1ccc2ccccc2c1)C(=O)N[C@@H](CCCNC(=N)N)C(=O)N[C@@H](Cc1c[nH]c2ccccc12)C(=O)NCCCOCCOCCOCCCNC(=O)COCC(N)=O |  | 15 |  | 7.59 | 55 | 
CC(=O)N[C@@H](Cc1cnc[nH]1)C(=O)N[C@H](Cc1ccc2ccccc2c1)C(=O)N[C@@H](CCCNC(=N)N)C(=O)N[C@@H](Cc1c[nH]c2ccccc12)C(N)=O |  |  |  | 15.1 |  | 
